The results in this text go back to PubChem BioAssay AID1216 (Sanford-Burnham Center for Chemical Genomics, 2008).

About 660 (0.35%) of roughly 190,000 compounds were called active. The list comes from a sample in which actives are over-represented; it also holds similar structures and randomly drawn compounds. A number with no mark means an inactive call.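 How the source made its calls: active means activation factor of 2 or more at 20 µM; inactive means the rest.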

The target in this test is Mannose-6-phosphate isomerase (Homo sapiens) (UniProt P34949). Nature of the test: human PMI activators, high substrate, primary screen, biochemical, fluorescence intensity, near-saturating mannose 6-phosphate (AID 1216). To be noted: coupled PMI enzyme assay, resazurin fluorescence, 20 min; at 20 µM; active compounds read high; 1 = untreated enzyme, 0 = substrate-free blank. In short, it runs like this: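 assay system = human phosphomannose isomerase with PGI, G6PDH, diaphorase coupling enzymes | quantity = 15 ng/mL PMI | incubation = enzyme reaction with compound 20 min at room temperature | medium = HEPES pH 7.4 buffer with MgCl2 and Tween-20 | compound dosing = one concentration, 20 µM, in 1% DMSO | measured by = Diaphorase-driven resazurin-to-resorufin fluorescence, excitation 544, emission 590 nm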
Mannose-6-phosphate isomerase (Homo sapiens), sequence (P34949 whole entry, looked up): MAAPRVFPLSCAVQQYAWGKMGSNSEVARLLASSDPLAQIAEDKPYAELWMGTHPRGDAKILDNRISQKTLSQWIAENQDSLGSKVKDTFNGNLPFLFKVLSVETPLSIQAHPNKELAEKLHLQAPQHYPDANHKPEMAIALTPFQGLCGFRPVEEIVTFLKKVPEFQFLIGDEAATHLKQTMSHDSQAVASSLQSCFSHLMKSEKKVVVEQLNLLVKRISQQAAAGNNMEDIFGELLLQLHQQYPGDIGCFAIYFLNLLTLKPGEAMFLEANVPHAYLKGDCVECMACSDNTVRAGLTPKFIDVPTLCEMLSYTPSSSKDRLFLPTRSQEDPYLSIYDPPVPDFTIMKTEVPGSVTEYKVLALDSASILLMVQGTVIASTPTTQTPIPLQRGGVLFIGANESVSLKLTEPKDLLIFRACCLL
(In general: Resazurin is reduced to fluorescent resorufin, in cell work by metabolically active cells.)
For `O=C(NNC(=O)c1ccccc1[N+](=O)[O-])Nc1ccccc1C(F)(F)F`, the activation factor is 1.

As for `O=C(COC(=O)c1ccc(F)cc1)Nc1nc2ccc([N+](=O)[O-])cc2s1`, the activation factor was 1.

`COCCCNC(=S)NCCNc1nc2cc(C)c(C)cc2cc1C#N`: the activation factor is 2.1 (active).

Turning to `C(=N/Nc1cc(N2CCOCC2)nc(N2CCOCC2)n1)/c1ccccc1`, the activation factor was 0.4.

As for `CN(C)CCCSc1ccccc1NC(=O)/C=C/c1ccccc1`, the activation factor is 1.

Regarding `O=[N+]([O-])c1ccc(N2CCN(S(=O)(=O)c3ccccc3)CC2)cc1N1CCc2ccccc2C1`, the activation factor is 0.9.

Take `Cc1ccc(-c2nc(C)sc2CC(=O)OCC(=O)Nc2c(F)cccc2F)cc1`: the activation factor is 0.9.

Regarding `O=C(NN=C1CCC(=NNC(=O)c2cccnc2)CC1)c1cccnc1`, the activation factor is 2 (active).

As for `Cc1ccc(NC(=O)N2CCSc3ccccc32)cc1`, the activation factor was 0.9.

For the compound `CC1Cc2ccccc2N1C(=O)CSc1nnc(-c2ccc(S(=O)(=O)N3CCCC3)cc2)n1C` (stereo not drawn), the activation factor was 0.4.

Consider `O=C(O)c1ccc(N/N=C/c2ccc3ncccc3c2)cc1`, for which the activation factor is 2.3 (active).

Consider `Cc1ccnc(NC(=O)CCC(=O)N(CC(=O)NCCc2ccccc2)Cc2cccs2)c1`, for which the activation factor is 1.

Consider `CCCCn1c(O)c(N=NC(=O)Cn2c(C(F)(F)F)nc3ccccc32)c2ccccc21`, for which the activation factor was 1.

Consider `CCOC(=O)N1CCC(=NNC(N)=O)CC1`, for which the activation factor was 1.

Consider `Cn1cnnc1Sc1ccc(S(C)(=O)=O)cc1[N+](=O)[O-]`, for which the activation factor was 0.9.

As to `CCOC(=O)C1=C(C)NC(SC)=NC1c1ccccc1` (stereo not drawn), the activation factor is 2.7 (active).

`Cc1ccc(N=C2NC(=O)/C(=C/C=C/c3ccco3)S2)cc1C`: the activation factor was 2 (active).

As for `COc1ccc(Br)cc1/C=N/Nc1ccc(Cl)c(C(=O)O)c1`, the activation factor was 2.6 (active).

In the case of `COc1cc(/C=C(/NC(=O)c2ccc(Cl)cc2Cl)C(=O)O)cc(OC)c1OC`, the activation factor was 1.

Take `O=C(CC1C(=O)NCCN1CC(c1ccccc1)c1ccccc1)NCCc1cn[nH]c1` (stereo not drawn): the activation factor was 0.8.

With `COc1ccc(/C=C/C(=O)c2ccc(OC)cc2O)cc1`, the activation factor was 0.9.

With `COc1ccccc1N(CC(=O)Nc1ccc(C(F)(F)F)cc1)S(C)(=O)=O`, the activation factor was 1.1.

As for `C/C(N)=C(/C#N)C(=O)COC(=O)C1CCN(C(=O)c2ccc(Cl)cc2)CC1`, the activation factor is 1.

As to `Cc1ccc(N2C(=O)C(Cc3ccccc3)NC2=S)cc1` (stereo not drawn), the activation factor is 0.8.

`CO/N=C/c1cn(-c2ccc(Cl)cc2)nn1`: the activation factor is 1.

Take `S=c1[nH]nc(Nc2ccccc2)s1`: the activation factor was 2 (active).

Turning to `CCOc1cc(N2CCOCC2)c(OCC)cc1NC(=O)c1ccc(C)s1`, the activation factor is 0.7.

For the compound `OCCC#Cc1ccc(CN2CCN(Cc3ccsc3)C(CCO)C2)cc1` (stereo not drawn), the activation factor was 1.

On to `COc1ccc(-c2c3c(=O)n(C)c(=O)n(C)c3cn2NC(C)=O)cc1`, for which the activation factor was 2 (active).

For the compound `CSc1c(SCc2ccccc2)cnn(Cc2ccccc2)c1=O`, the activation factor is 2.4 (active).

On to `CCCSc1nc2c(c(=O)n(C)c(=O)n2C)n1Cc1ccc(C)cc1`, for which the activation factor was 1.

For `O=C(NCc1ccccc1Cl)C1CCC(CNc2c(N3CCCCC3)c(=O)c2=O)CC1` (stereo not drawn), the activation factor was 1.

As for `CCOC(=O)N1CCN(C(=O)Cn2cnc3ccccc3c2=O)CC1`, the activation factor was 1.

On to `O=S(=O)(Nc1cc(S(=O)(=O)N2CCOCC2)ccc1N1CCCC1)c1cccs1`, for which the activation factor is 1.1.

Consider `CCN(CC)CC1(O)CCN(C(=O)c2ccc(Cl)c(Cl)c2)CC1`, for which the activation factor is 0.9.

`CCn1cc(-c2cc(C(=O)O)on2)c(C)n1`: the activation factor was 1.2.

Consider `Cc1cc(Cl)ccc1C(=O)C1CCCN(C(=O)CCN2CCCO2)C1` (stereo not drawn), for which the activation factor is 1.1.

For `S=C(Nc1ccc(Br)cc1Cl)N1CCC2(CC1)OCCO2`, the activation factor is 0.9.

As for `Cc1ccc(N/C(N)=N/c2nc(C(F)(F)F)cc(C(F)(F)F)n2)cc1`, the activation factor was 1.1.

For `O=C(CNCc1ccc(Cl)cc1)Nc1cccc(C(=O)O)c1`, the activation factor is 1.1.

In the case of `Cc1scc(C(=O)NNC(=S)NCc2ccccc2)c1C`, the activation factor is 1.1.

On to `O=C(Nc1cnccn1)c1cccnc1`, for which the activation factor was 1.

On to `COc1ccc(Br)cc1/C=N/NC(=O)c1cccc(S(=O)(=O)N2CCOCC2)c1`, for which the activation factor was 1.

Regarding `CCOC(=O)C1=C(C)NC(C)=C(C(=O)OCC)C1c1ccccn1`, the activation factor is 1.

As to `COC(=O)Cc1nc2ccccc2[nH]1`, the activation factor is 1.

For `Cc1cc(OCCCN2CCN(Cc3ccccc3)CC2)ccc1[N+](=O)[O-]`, the activation factor was 1.

On to `CCc1cc2cc(OC)ccc2nc1SCC(=O)Nc1cc(OC)c(OC)cc1C(=O)O`, for which the activation factor was 0.8.

On to `c1ccc(Nc2n[nH]nc2-c2ccccc2)cc1`, for which the activation factor is 0.9.

Turning to `CCOC(=O)C(CC)/C(C)=N\NC(=O)c1cccc(C)c1` (stereo not drawn), the activation factor was 0.9.

As for `COc1cc(OC)cc(C(=O)OCC(=O)Nc2ccc(F)cc2F)c1`, the activation factor was 0.9.

For `COc1ccc(NC(=O)COc2ccc(C(=O)OCC(=O)N(C)C3CCS(=O)(=O)C3)cc2OC)cc1` (stereo not drawn), the activation factor was 1.1.

For `CCC(=O)NC(=Nc1nc2ccccc2s1)NC(=O)CC`, the activation factor was 1.1.

Regarding `N/C(=N\OS(=O)(=O)c1cccc([N+](=O)[O-])c1)c1ccncc1`, the activation factor was 1.

For the compound `COCCn1c(C)cc(C2=NNC(=Nc3ccc(F)cc3)SC2)c1C`, the activation factor is 1.3.

For the compound `O=C(CCNC(=O)Cn1ccc2ccccc2c1=O)NCCC1=CCCCC1`, the activation factor is 1.1.

With `Cc1ccc(CNC(=O)COc2ccc3c(c2)CCC3)cc1`, the activation factor is 1.

`CCc1cccc(C)c1NC(=S)N(CCCN1CCN(C)CC1)Cc1cccs1`: the activation factor is 1.

On to `COc1ccc(-c2nn(-c3ccccc3)cc2CN2CCCO2)c(F)c1`, for which the activation factor was 1.

Turning to `COC(=O)Cc1cc(=O)n(-c2nc3ccccc3s2)[nH]1`, the activation factor is 2 (active).

`CCNC(=S)NNC(=O)c1ccc2ncccc2c1`: the activation factor was 1.

On to `CC1(C)OC(=O)C(=CSc2ccc(C(C)(C)C)cc2)C(=O)O1`, for which the activation factor is 1.1.

For `CCCCC(NS(=O)(=O)c1ccc(C)cc1)C(=O)Oc1ccc2c3c(c(=O)oc2c1)CCC3` (stereo not drawn), the activation factor is 0.9.

For `Cc1ccc(/C(N)=N/OC(=O)COc2ccc(Cl)c(C)c2)cc1`, the activation factor is 1.

Consider `O=C(CN1CCN(c2ccccc2F)CC1)c1ccc2c(c1)OCO2`, for which the activation factor is 2 (active).

For the compound `O=C1C2C3C=CC(C4CC34)C2C(=O)N1c1nccs1` (stereo not drawn), the activation factor is 1.

Turning to `Cc1c(-c2cccc(Cl)c2)nc2ccccc2c1C(=O)OCC(=O)N(C)C1CCS(=O)(=O)C1` (stereo not drawn), the activation factor is 1.

As to `COc1ccccc1CC(=O)Nc1ccc(F)cc1F`, the activation factor is 1.

For `O=c1c2ccccc2c(-c2ccccc2)nn1Cc1ccccc1`, the activation factor was 1.

As to `Cc1cccc(C)c1NC(=O)CNC(=O)Cc1ccc(Br)cc1`, the activation factor was 1.

Regarding `COc1ccc(N2CCN(C(=O)CCSCc3ccccc3F)CC2)cc1`, the activation factor is 0.9.

For the compound `Cc1cc(C(=O)COC(=O)C2CC2)c(C)n1-c1ccc(F)cc1`, the activation factor is 0.9.

As to `CC(C)(C)c1ccc(/C=C/C(=O)Nc2ncccn2)cc1`, the activation factor was 0.8.

In the case of `Cn1c(CO)cnc1SCc1ccccc1`, the activation factor was 1.1.

Consider `O=C(CNC(=O)c1cc(=O)[nH]c2ccccc12)Nc1ccc(F)c(F)c1`, for which the activation factor was 0.9.

With `N=c1c2c3c(sc2ncn1N)CCCC3`, the activation factor is 0.9.

For the compound `CCOC(=O)Cn1c(N)c(C(=O)OC)sc1=S`, the activation factor is 1.1.

As for `COC(=O)C(NS(=O)(=O)c1ccc(F)cc1)c1ccccc1` (stereo not drawn), the activation factor is 0.9.

On to `Cc1ccc(N(CCC(=O)O)S(=O)(=O)c2cccc(C(F)(F)F)c2)cc1`, for which the activation factor is 1.1.

`Cc1ccccc1N/N=C/c1ccc(N2CCOCC2)cc1`: the activation factor was 2.4 (active).

For the compound `Cc1cc(C2=NNC(=Nc3ccc(S(=O)(=O)N4CCOCC4)cc3)SC2)c(C)n1CC1CCCO1` (stereo not drawn), the activation factor is 2.1 (active).

As to `Cc1ccc(CNC(=O)c2cccnc2Cl)cc1`, the activation factor is 1.

In the case of `O=C(NNC(=O)c1cccnc1)Nc1ccccc1`, the activation factor is 1.1.

For `NC(=O)CC[C@@H]1NC(=O)[C@@H]2CCCN2C(=O)c2cc([N+](=O)[O-])cc(F)c2NCCC[C@@H](C(N)=O)NC1=O`, the activation factor is 1.

With `CCOC(=O)C1=C(C)NC(=O)NC1c1ccccc1` (stereo not drawn), the activation factor was 1.

For `Cn1cccc1/C=N/NC(=O)c1ccc(OC(F)(F)C(F)F)cc1`, the activation factor is 0.9.

Turning to `CC1=C(C)CC(C(=O)NNC(=O)c2csc3c2CCC(C(C)(C)C)C3)C(C(=O)O)C1` (stereo not drawn), the activation factor was 1.

`CC(CCO)Nc1nc2c([nH]1)c(=O)n(C)c(=O)n2C` (stereo not drawn): the activation factor is 0.9.

For the compound `COc1ccccc1N1N=C(c2cccs2)CC1c1ccccc1` (stereo not drawn), the activation factor was 1.2.

In the case of `COc1cc(C(=O)OCc2ccc([N+](=O)[O-])cc2)cc(OC)c1OC`, the activation factor is 2 (active).

On to `Cc1cc(/C=C2/NC(=O)NC2=O)c(C)n1-c1cccnc1`, for which the activation factor is 0.9.

On to `S=c1ccc2ccccc2[nH]1`, for which the activation factor is 2.8 (active).

For `c1ccc2[nH]c(-c3nc4ccccc4[nH]3)nc2c1`, the activation factor is 1.1.

As to `COc1ccc(-n2nc(C(=O)Nc3cc(OC)c(OC)c(OC)c3)c3ccccc3c2=O)c(OC)c1`, the activation factor was 0.9.

Regarding `Cc1ccc(S(=O)(=O)CCC(=O)OCc2ccccc2)cc1`, the activation factor is 1.

With `COc1cccc(-n2cc3c(c2-c2ccccc2)c(=O)n(C)c(=O)n3C)c1`, the activation factor is 1.

Take `O=C1CC(c2ccccc2)C(=O)N1c1cccc(O)c1` (stereo not drawn): the activation factor is 0.9.

In the case of `C/C(=N\NC(=S)NCc1ccccc1)C1CCCCC1`, the activation factor was 1.2.

With `Nc1ncc(-c2cc3ccccc3oc2=O)s1`, the activation factor was 0.8.

With `CC(=O)Nc1sc2c(c1C(c1cccc(F)c1)N1CCN(CCO)CC1)CCCC2` (stereo not drawn), the activation factor was 1.1.

Regarding `O=C(CSc1nnc(-c2ccc([N+](=O)[O-])cc2)o1)Nc1ccccn1`, the activation factor is 1.

For `O=C(N/C(=C\c1ccc(F)cc1)C(=O)N1CCCCCC1)c1ccccc1`, the activation factor is 0.9.

Turning to `CCOC(=O)c1[nH]ncc1CN1CCCC(C(=O)c2ccc(OC)cc2C)C1` (stereo not drawn), the activation factor was 1.1.

In the case of `O=C(OCc1ccc([N+](=O)[O-])cc1)c1ccccn1`, the activation factor is 0.9.
